We go through five compounds from ChEMBL document CHEMBL1126160, “Synthesis and structure-activity relationships of 7-diazabicycloalkylquinolones, including danofloxacin, a new quinolone antibacterial agent for veterinary medicine” (J Med Chem, 1992).

In general, solubility refers to the concentration that dissolves in the medium under given conditions. Low readings indicate little dissolved substance, high ones much dissolved substance.

Values after ≈ are worked out from the molar mass of the structure shown.

For data set [1], the system named is Phocaeicola vulgatus. Description: In vitro antibacterial activity against anaerobically grown Bacteroides vulgatus (78D029). It counts as functional. The method in brief: (§1)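 Agar dilution MICs. Anaerobic strains were tested on tryptose agar with 5% bovine blood and incubated 48 h at 39 °C in an anaerobe chamber under N2/CO2/H2 (80:10:10).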
Data set [2] deals with Clostridium perfringens. Briefly: microbe, parasite or virus in culture. It counts as functional.
The test system of data set [3] is Trueperella pyogenes. Description: In vitro antibacterial activity against anaerobically grown Actinomyces pyogenes (14D002). In kind it is functional. The procedure, abridged:
as §1

The subject of data set [4] is Actinobacillus pleuropneumoniae. Description: In vitro antibacterial activity against anaerobically grown Actinobacillus pleuropneumoniae ([…]). In kind it is functional. The procedure, abridged:
as §1

Data set [5] is described as follows: In vitro evaluation for antibacterial activity against anaerobically grown Treponema hyodysenteriae (94A007). It counts as functional. To be noted: Brachyspira hyodysenteriae.
Data set [6] has as its system Bordetella bronchiseptica. Briefly: In vitro antibacterial activity against aerobically grown Bordetella bronchiseptica (73A009). In kind it is functional. The method in brief: (§2)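 Agar dilution MICs. Aerobic strains were tested on brain heart infusion agar and incubated aerobically at 37 °C for 18–20 h.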
Data set [7] relates to Salmonella enterica. Briefly: In vitro antibacterial activity against aerobically grown Salmonella choleraesuis (58B015). It counts as functional.
In data set [8] the test system is Escherichia coli. Briefly: In vivo protective dose was evaluated against Escherichia coli (51A266) in mouse(sc). It counts as functional. To be noted: read-out: PD50. The procedure, abridged:
(§3)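 Female CF-1 mice (15 g), groups of 10, challenged ip with 0.5 mL bacterial suspension (P. multocida 59A006 or E. coli 51A266 at 3.0 × 10^8 cfu/mL; S. choleraesuis 58B010 at 8.5 × 10^2 cfu/mL). Drug given sc or po at 30 min, 4 h and 24 h after challenge; survival recorded at 96 h; PD50 by probit analysis.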

Data set [9] relates to Pasteurella multocida. Description: In vivo protective dose was evaluated against Pasteurella multocida (59A006) in mouse(sc). Particulars: read-out: PD50. In kind it is functional. The procedure, abridged:
as §3

Data set [10] concerns Staphylococcus aureus. Description: In vitro antibacterial activity against aerobically grown Staphylococcus aureus (54B004). In kind it is functional. The method in brief:
as §2

Data set [11] relates to Pasteurella multocida. Description: In vitro antibacterial activity against aerobically grown Pasteurella multocida (59A006). It counts as functional. The procedure, abridged: as §2
Data set [12] can be described thus: In vitro antibacterial activity against Aerobically grown Pasteurella haemolytica (59B018). In kind it is functional. To be noted: Mannheimia haemolytica. The procedure, abridged:
as §2

For data set [13], the system named is Escherichia coli. Briefly: Escherichia coli DNA cleavage endpoint value which is the minimum amount required (in micro g/mL) to induce detectable cleavage of supercoiled pBR322 substrate to linear form (gyrase). It counts as functional. Particulars: read-out: MIC. The method in brief: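 DNA gyrase A and B subunits were purified from E. coli overproducers. About 2 units of holoenzyme were incubated with pBR322 in Tris-HCl pH 7.5 containing MgCl2, spermidine, DTT, 0.2 mM ATP, BSA and tRNA. Drug was added as 2-fold serial dilutions, and reactions ran for 60 min at 25 °C. Reactions were stopped with SDS and proteinase K, then run on agarose and stained with ethidium. The endpoint was the lowest concentration giving detectable linear DNA.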

Data set [14] concerns Escherichia coli. Briefly: In vitro antibacterial activity against aerobically grown Escherichia coli (51A538). It counts as functional. The procedure, abridged: as §2
Data set [15] relates to Escherichia coli. Description: In vivo protective dose was evaluated against Escherichia coli (51A266) in mouse(po). Particulars: read-out: PD50. It counts as functional. The method in brief:
as §3

The test system of data set [16] is Mannheimia haemolytica. Description: Compound was evaluated for minimum effective dose against Pasteurella haemolytica, intramuscular dose administration. It counts as functional. To be noted: im, read-out: MED. The procedure, abridged:
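Calves acid-treated intratracheally with 0.6 mL 8% acetic acid at 24 h and 4 h before endotracheal challenge with 50 mL P. haemolytica B280PA (~5 × 10^8 cfu/mL). im dosing of 2.5% or 5% solution in sterile water, day 0 and day 1 (SID × 2). Clinical signs and temperature recorded days 0–5; lungs scored and cultured. MED = lowest dose giving significant (65%) reduction of lung pathology.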

Data set [17] deals with Pasteurella multocida. Description: In vivo protective dose was evaluated against Pasteurella multocida (59A006) in mouse(po). In kind it is functional. Particulars: read-out: PD50. The procedure, abridged:
as §3

Data set [18] deals with Actinobacillus pleuropneumoniae. Description: Compound was evaluated for minimum effective dose against Actinobacillus pleuropneumonia, intramuscular dose administration. Particulars: im, read-out: MED.
The test system of data set [19] is Pasteurella multocida. Briefly: In vivo protective dose was evaluated Pasteurella multocida (59A006) in mouse(sc). It counts as functional. Particulars: read-out: PD50. The procedure, abridged: as §3
A short description of data set [20]: compound was evaluated for aqueous solubility at pH 7.2. In kind it is physicochemical. Particulars: buffer. The method in brief: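 Excess solid (~5 mg) shaken in 3 mL 0.05 M phosphate buffer pH 7.2 at 23 ± 1 °C in duplicate vials up to 3 days, pH readjusted to 7.2 after each sampling; filtered (0.45 nylon) samples analysed by HPLC.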
Data set [21] concerns Actinobacillus pleuropneumoniae. Briefly: Compound was evaluated for minimum effective dose against Actinobacillus pleuropneumonia, peroral dose administration. Particulars: po, read-out: MED. It counts as functional. The procedure, abridged: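 Cross-bred swine, 8.5–12.5 kg; intranasal challenge with A. pleuropneumoniae strain B316HM, grown overnight on enriched BHI agar at 37 °C in 5–10% CO2 and standardized by OD to 10^9 cfu/mL, three 1-mL increments per nostril. Single treatment (SID × 1): im 1% or 2.5% solution in sterile water into ham within 1 h of challenge, or oral gavage of 0.5% solution in sterile water.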

The nature of data set [22]: Compound was evaluated for aqueous solubility at pH 7.2. To be noted: buffer.

`CN1C[C@@H]2C[C@H]1CN2c1cc2c(cc1F)c(=O)c(C(=O)O)cn2-c1ccc(F)cc1`: the MIC in [1] was 1.56 µg/mL (≈ 3.79 µM); in data set [2] it was 0.1 µg/mL (≈ 0.243 µM); in [3], 3.13 µg/mL (≈ 7.61 µM); in data set [4], 0.1 µg/mL (≈ 0.243 µM); in data set [5], 0.78 µg/mL (≈ 1.9 µM); in data set [6], 1.56 µg/mL (≈ 3.79 µM). Also, the MIC was 0.2 µg/mL (≈ 0.486 µM) in [7]; 0.2 µg/mL (≈ 0.486 µM) in [10]; 0.02 µg/mL (≈ 0.0486 µM) in data set [11]; 0.1 µg/mL (≈ 0.243 µM) in data set [12]; 0.2 µg/mL (≈ 0.486 µM) in data set [14]. The ED50 in data set [8] stood at 0.94 mg/kg; in data set [9], 0.29 mg/kg. The minimum concentration inducing gyrase-mediated DNA cleavage in data set [13] is 1.56 µg/mL.

Consider `CN1[C@@H]2CC[C@H]1CN(c1cc3c(cc1F)c(=O)c(C(=O)O)cn3C1CC1)C2`, for which the MIC was found to be 1.56 µg/mL (≈ 4.2 µM) in data set [1]; 0.1 µg/mL (≈ 0.269 µM) in data set [2]; 3.13 µg/mL (≈ 8.43 µM) in data set [3]; 0.39 µg/mL (≈ 1.05 µM) in [4]; 0.78 µg/mL (≈ 2.1 µM) in data set [5]; 1.56 µg/mL (≈ 4.2 µM) in data set [6]. Further, the MIC in data set [7] is 0.2 µg/mL (≈ 0.538 µM); in data set [10] it was 0.1 µg/mL (≈ 0.269 µM); in data set [11], 0.05 µg/mL (≈ 0.135 µM); in [12], 0.1 µg/mL (≈ 0.269 µM); in [14], 0.1 µg/mL (≈ 0.269 µM). Also, the ED50 in data set [15] came to 3.8 mg/kg; in [8], 0.15 mg/kg; in data set [9], 0.37 mg/kg; in data set [17], 0.98 mg/kg. The minimal effective dose in [16] and in [18] was 0.3 mg/kg each time. In addition, the minimum concentration inducing gyrase-mediated DNA cleavage in data set [13] turned out to be 0.78 µg/mL.

`CCn1cc(C(=O)O)c(=O)c2cc(F)c(N3CC[C@H]4CCC(C3)N4C)cc21`: the MIC in [1] was above 3.13 µg/mL; in data set [2], 1.56 µg/mL (≈ 4.18 µM); in [3], above 3.13 µg/mL; in [4], 0.78 µg/mL (≈ 2.09 µM); in data set [5] it was above 3.13 µg/mL; in data set [6] it was above 1.56 µg/mL. Besides, the MIC in [7] is above 1.56 µg/mL; in data set [10], 1.56 µg/mL (≈ 4.18 µM); in data set [11], 0.39 µg/mL (≈ 1.04 µM); in [12] it was 1.56 µg/mL (≈ 4.18 µM); in data set [14] it was above 1.56 µg/mL. Besides, the ED50 in [19] is 1.03 mg/kg. In addition, the minimum concentration inducing gyrase-mediated DNA cleavage in [13] amounted to 1.56 µg/mL.

Take `CCn1cc(C(=O)O)c(=O)c2cc(F)c(N3CCN4CCC3CC4)cc21` [BINFLOXACIN]: the MIC in [1] was above 3.13 µg/mL; in [2], 0.1 µg/mL (≈ 0.278 µM); in data set [3], 3.13 µg/mL (≈ 8.71 µM); in data set [4] it was 0.05 µg/mL (≈ 0.139 µM); in data set [5] it was 1.56 µg/mL (≈ 4.34 µM); in [6], 1.56 µg/mL (≈ 4.34 µM). Also, the MIC was 0.2 µg/mL (≈ 0.556 µM) in data set [7]; 0.39 µg/mL (≈ 1.09 µM) in [10]; 0.05 µg/mL (≈ 0.139 µM) in data set [11]; 0.1 µg/mL (≈ 0.278 µM) in data set [12]; 0.2 µg/mL (≈ 0.556 µM) in data set [14]. Also, the ED50 in [15] came out at 10.2 mg/kg; in [8] it was 1.1 mg/kg; in data set [9], 0.63 mg/kg; in data set [17] it was 1.9 mg/kg. The minimal effective dose in data set [16] was 0.3 mg/kg; in data set [21], 2.5 mg/kg; in [18], 0.3 mg/kg. For the same compound, the concentration in solution in [20] (solubility) was 49 µg/mL (≈ 136 µM). Moreover, the minimum concentration inducing gyrase-mediated DNA cleavage in data set [13] amounted to 1.56 µg/mL.

Consider `CCn1cc(C(=O)O)c(=O)c2cc(F)c(N3CCNCC3)cc21` [NORFLOXACIN], for which the MIC in data set [1] is 25 µg/mL (≈ 78.3 µM); in data set [2], 0.39 µg/mL (≈ 1.22 µM); in data set [3], 12.5 µg/mL (≈ 39.1 µM); in data set [4], below 0.05 µg/mL; in data set [5], 6.25 µg/mL (≈ 19.6 µM); in data set [6], 6.25 µg/mL (≈ 19.6 µM). The MIC came out at 0.1 µg/mL (≈ 0.313 µM) in data set [7]; 3.13 µg/mL (≈ 9.8 µM) in [10]; 0.05 µg/mL (≈ 0.157 µM) in data set [11]; 0.05 µg/mL (≈ 0.157 µM) in data set [12]; 0.1 µg/mL (≈ 0.313 µM) in data set [14]. In addition, the ED50 in data set [15] worked out at 8.84 mg/kg; in [8] it was 0.46 mg/kg; in [9], 5.54 mg/kg; in [17] it was 0.63 mg/kg. Also, in [22], the solubility is 350 µg/mL (≈ 1100 µM). Besides, the minimum concentration inducing gyrase-mediated DNA cleavage in data set [13] was found to be 0.78 µg/mL.
